Laboratory results taken from publication PMC12399198 (Acta Pharmaceutica Sinica. B, 2025).
Peptide text beside a SMILES is read from it. * marks the point of attachment. Cbz = O=C(OCc1ccccc1)*

Columns and labels:
[1] = tested on: OVA-induced AR mouse model; test: OVA-induced AR mouse model; type: in vivo; details: OVA-induced AR mice
Summary of the method: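 Male C57BL/6 mice, 6 weeks old, sensitised i.p. with OVA/alum (1:1) weekly for 3 weeks. Then challenged i.n. with OVA 2 mg/20 µL daily for 7 days. Test compound given i.n. at 0, 5, 10 or 20 mg/kg in 5% DMSO/45% PEG400/50% PBS, once daily, 6 h before each challenge; dexamethasone 1 mg/kg as reference. Sneezes and nasal rubs counted blinded for 10 min, starting 10 min after challenge; n = 8.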

Keap1 = Keap1 (Homo sapiens, UniProt Q14145); test: Keap1 degradation in MDA-MB-231 cells; type: cell-based; details: 24 h, dose-dependent
Chain of Keap1 (Q14145 whole entry): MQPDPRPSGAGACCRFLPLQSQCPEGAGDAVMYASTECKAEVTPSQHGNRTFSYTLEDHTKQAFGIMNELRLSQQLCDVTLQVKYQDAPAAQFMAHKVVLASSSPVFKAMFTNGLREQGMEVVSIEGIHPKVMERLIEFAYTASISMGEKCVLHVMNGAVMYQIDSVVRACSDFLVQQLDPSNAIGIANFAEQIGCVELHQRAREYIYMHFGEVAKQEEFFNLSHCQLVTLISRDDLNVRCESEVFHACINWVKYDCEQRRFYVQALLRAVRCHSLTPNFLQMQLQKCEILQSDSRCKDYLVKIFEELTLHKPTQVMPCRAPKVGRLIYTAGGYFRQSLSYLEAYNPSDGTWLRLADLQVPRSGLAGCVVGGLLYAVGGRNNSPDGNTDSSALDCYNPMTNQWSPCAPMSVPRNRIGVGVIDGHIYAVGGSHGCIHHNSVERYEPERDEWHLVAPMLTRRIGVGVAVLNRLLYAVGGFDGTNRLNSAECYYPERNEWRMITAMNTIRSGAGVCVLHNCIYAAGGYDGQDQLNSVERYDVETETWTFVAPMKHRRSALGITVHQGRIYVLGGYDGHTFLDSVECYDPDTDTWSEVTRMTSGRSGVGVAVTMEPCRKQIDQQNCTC

SMILES | allergic nasal symptoms (number of nasal rubbing and sneezing every 10 min) ([1]; i.n. daily for 7 days, 8 at 5, 10, 20 mg/kg, DEX 1 mg/kg) | CD45+ cells in nasal mucosa (IHC staining) ([1]; DEX or high dose of 8) | eosinophil infiltration within the nasal mucosa (Giemsa staining) ([1]; DEX or high dose of 8) | effect on Keap1 levels (Keap1)
C[C@@H]1C[C@H]2[C@@H]3CCC4=CC(=O)C=C[C@]4(C)[C@@]3(F)[C@@H](O)C[C@]2(C)[C@@]1(O)C(=O)CO [DEX, Dexamethasone] | decreased | reduced | significantly reduced | 
CC(C)C[C@@H](C=O)NC(=O)[C@H](CC(C)C)NC(=O)[C@H](CC(C)C)NC(=O)OCc1ccccc1 [MG132] (Cbz-Leu-Leu-Leu-aldehyde) |  |  |  | decreasing Keap1 levels
